Results published in ChEMBL document CHEMBL4350958, “Rational Design of Short Peptide Variants by Using Kunitzin-RE, an Amphibian-Derived Bioactivity Peptide, for Acquired Potent Broad-Spectrum Antimicrobial and Improved Therapeutic Potential of Commensalism Coinfection of Pathogens” (J Med Chem, 2019).
≈ marks a conversion by molar mass, not a printed value.

How the values were obtained:
[1] = Conformational stability in sodium dodecyl sulfate at 35 uM by CD spectra analysis; assay type: physicochemical
Outline: (§1)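 CD spectra from 190 to 250 nm of peptide at 35 μM in 10 mM PBS, 30 mM SDS micelles or 50% TFE, recorded in a 1.0-mm quartz cell. Ellipticity was converted to mean residue ellipticity. Three independent scans, each averaged over more than 3 runs.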

[2] = Conformational stability in pH 7.4 sodium phosphate buffer assessed as absorption spectra at minimum dichroic band at 35 uM by CD spectra analysis; assay type: physicochemical; settings: pH 7.4, 35 µM; outline: as §1
[3] = Therapeutic index, ratio of MHC10 for hemolytic activity in human RBC to MIC95 against Staphylococcus aureus ATCC 29213; assay type: toxicity; settings: human red blood cells (erythrocytes), read-out: TI
Outline: (§2)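 Therapeutic index = MHC divided by MIC. MHC is the lowest concentration giving >10% lysis of human RBC (1 h, 37 °C, 1-128 µM, A576). MIC is 95% growth inhibition by broth microdilution: bacteria in MHB 24 h at 37 °C; Candida in MOPS-buffered RPMI 1640 at (0.5–1) × 10^3 CFU mL−1, 48 h at 28 °C.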

Candida albicans [4] = test: Antifungal activity against Candida albicans cgmcc2.2086 measured after 48 hrs in presence of CaCl by broth microdilution method; assay type: functional
Escherichia coli [5] = test: Antibacterial activity against Escherichia coli 078 measured after 24 hrs; assay type: functional
Outline: (§3)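 Broth microdilution adapted from NCCLS. Mid-log bacteria were diluted in MHB to a final (0.5–1) × 10^5 CFU mL−1. Peptides were serially diluted in 0.2% BSA and mixed with an equal volume of cells. After 24 h at 37 °C, MIC was read at A492 as the lowest concentration inhibiting 95% of growth. At least three independent experiments, each with three technical replicates.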

Escherichia coli [6] = test: Antibacterial activity against Escherichia coli ATCC 25922 measured after 24 hrs; assay type: functional; outline: as §3
[7] = Therapeutic index, ratio of MHC10 for hemolytic activity in human RBC to MIC95 against methicillin-resistant Staphylococcus aureus ATCC 43300; assay type: toxicity; settings: human red blood cells (erythrocytes), read-out: TI; outline: as §2
Salmonella typhimurium = test: Antibacterial activity against Salmonella typhimurium ATCC 14028 measured after 24 hrs; assay type: functional, Salmonella enterica subsp. enterica serovar Typhimurium; outline: as §3
Escherichia coli [8] = test: Antibacterial activity against Escherichia coli ATCC 25922 measured after 18 to 24 hrs in presence of KCl; assay type: functional
[9] = Therapeutic index, ratio of MHC10 for hemolytic activity in human RBC to MIC95 against Staphylococcus epidermidis ATCC 12228; assay type: toxicity; settings: human red blood cells (erythrocytes), read-out: TI; outline: as §2
[10] = Therapeutic index, ratio of MHC10 for hemolytic activity in human RBC to MIC95 against Staphylococcus aureus ATCC 25923; assay type: toxicity; settings: human red blood cells (erythrocytes), read-out: TI; outline: as §2
Escherichia coli [11] = test: Antibacterial activity against Escherichia coli ATCC 25922 measured after 18 to 24 hrs in presence of CaCl2; assay type: functional
Staphylococcus aureus [12] = test: Antibacterial activity against Staphylococcus aureus ATCC 29213 measured after 18 to 24 hrs in presence of KCl; assay type: functional
Staphylococcus aureus [13] = test: Bactericidal activity against Staphylococcus aureus ATCC 25923 incubated for 24 hrs followed by replating on agar plate and measured after overnight incubation; assay type: functional; settings: for MBC: ATCC 25923, 24 h, read-out: MBC>99.9
Outline: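 After the 24 h, 37 °C MHB microdilution MIC assay, 50 μL from each well was plated on agar and incubated overnight. MBC taken as lowest peptide concentration killing >99.9% of cells. At least three independent experiments, each with three technical replicates.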

[14] = test system: Salmonella enterica subsp. enterica serovar Pullorum; test: Bactericidal activity against Salmonella pullorum ATCC 7913 incubated for 24 hrs followed by replating on agar plate and measured after overnight incubation; assay type: functional
Outline: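 Mid-log bacteria diluted in MHB to (0.5–1) × 10^5 CFU/mL and mixed 1:1 with peptide serially diluted in 0.2% BSA. After 24 h at 37 °C, 50 μL of each mixture was plated on agar and incubated overnight. MBC taken as the lowest concentration killing >99.9% of cells. At least three independent experiments, each with three technical replicates.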

Candida albicans [15] = test: Fungicidal activity against Candida albicans cgmcc2.2086 incubated for 48 hrs followed by replating on YM agar plate and measured after 48 hrs; assay type: functional
Outline: (§4)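 Yeast diluted in MOPS-buffered RPMI 1640 to (0.5–1) × 10^3 CFU/mL (CLSI M27-A2, modified) and mixed 1:1 with peptide serially diluted in 0.2% BSA. After 48 h at 28 °C, 50 μL per well was plated on YM agar and incubated 48 h at 28 °C. MFC taken as the lowest concentration killing ≥99.9% of cells. Three or more independent experiments, triplicate wells.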

Candida parapsilosis = test: Fungicidal activity against Candida parapsilosis cgmcc2.3989 incubated for 48 hrs followed by replating on YM agar plate and measured after 48 hrs; assay type: functional; outline: as §4
Candida tropicalis = test: Fungicidal activity against Candida tropicalis cgmcc2.1975 incubated for 48 hrs followed by replating on YM agar plate and measured after 48 hrs; assay type: functional; outline: as §4
[16] = Conformational stability in sodium dodecyl sulfate assessed as beta-sheet conformation by measuring absorption spectra at maximum dichroic band at 35 uM by CD spectra analysis; assay type: physicochemical; outline: as §1
[17] = Conformational stability in sodium dodecyl sulfate assessed as beta-sheet conformation by measuring absorption spectra at minimum dichroic band at 35 uM by CD spectra analysis; assay type: physicochemical; outline: as §1
[18] = Salmonella enterica, ATCC 14028, 24 h

Molecule | Stability [1] | Wavelength of minimum CD band [2] | selectivity ratio [3] | MIC95 (Candida albicans [4]; cgmcc2.2086, 48 h) | MIC95 (Escherichia coli [5]; Escherichia coli, 078, 24 h) | MIC95 (Escherichia coli [6]; ATCC 25922, 24 h) | selectivity ratio [7] | MIC95 (Salmonella typhimurium; [18]) | MIC95 (Escherichia coli [8]) | selectivity ratio [9] | selectivity ratio [10] | MIC95 (Escherichia coli [11]) | MIC95 (Staphylococcus aureus [12]) | MBC (Staphylococcus aureus [13]) | MFC<=99.9 (Candida parapsilosis) | MFC<=99.9 (Candida tropicalis) | Wavelength of maximum dichroic band [16] | Activity [17] | MFC<=99.9 (Candida albicans [15]) | other results
H-AARIILRPRFR-NH2 | Unstable | 200 nm | 2 | > 128 µM | 8 µM | 16 µM | 2 | 16 µM | 16 µM | 2 | 2 | 128 µM | > 128 µM |  |  |  |  |  |  | 
CC(C)(O/N=C(\C(=O)N[C@@H]1C(=O)N2C(C(=O)[O-])=C(C[n+]3ccccc3)CS[C@H]12)c1csc(N)n1)C(=O)O [CEFTAZIDIME] |  |  |  | > 128 µM | 0.5 µM (≈ 0.273 µg/mL) | 2 µM (≈ 1.09 µg/mL) |  | 1 µM (≈ 0.547 µg/mL) | 2 µM |  |  | 2 µM | 16 µM | 32 µM (≈ 17.5 µg/mL) |  |  |  |  |  | 
H-AARIILRDRFR-NH2 | Unstable | 200 nm | 2 | > 128 µM | > 128 µM | ≥ 128 µM | 2 | > 128 µM | 128 µM | 2 | 2 | > 128 µM | > 128 µM |  |  |  |  |  |  | 
POLYMYXIN B |  |  |  |  |  |  |  |  | 2 µM |  |  | 16 µM | 32 µM |  | 16 µM |  |  |  |  | MBC>99.9 [14]: 1 µM; MBC>99.9 (Staphylococcus aureus [13]): > 128 µM; MFC (≥99.9% killing) (Candida albicans [15]): 64 µM; MIC95 (Candida albicans [4]): > 128 µM; MIC95 (Escherichia coli [5]): 1 µM; MIC95 (Escherichia coli [6]): 2 µM; MIC95 (Salmonella typhimurium; Salmonella enterica subsp. enterica serovar Typhimurium): 2 µM
H-AARIILRTRFR-NH2 |  | 200 nm | 16 | > 128 µM | 4 µM | 8 µM | 16 | 16 µM | 32 µM | 16 | 16 | > 128 µM | 32 µM | 32 µM |  | 64 µM | 200 nm | 216 to 220 nm |  | 
H-AARIILRLRFR-NH2 |  | 200 nm | 128 | 32 µM | 4 µM | 4 µM | 128 | 4 µM | 8 µM | 128 | 128 | 32 µM | 2 µM | 4 µM | 8 µM | 4 µM | 200 nm | 216 to 220 nm | 16 µM | 
H-AARIILRFRFR-NH2 |  | 200 nm | 128 | 64 µM | 4 µM | 8 µM | 128 | 4 µM | 16 µM | 128 | 128 | 32 µM | 2 µM | 4 µM | 8 µM | 4 µM | 200 nm | 216 to 220 nm | 16 µM | 
H-AAKIILNPKFR-NH2 | Unstable | 200 nm | 2 | > 128 µM | > 128 µM | > 128 µM | 2 | > 128 µM | 128 µM | 2 | 2 | > 128 µM | > 128 µM |  |  |  |  |  |  | 
H-AARIILRRRFR-NH2 | Unstable | 200 nm | 13.4 | > 128 µM | 16 µM | 8 µM | 13.4 | 32 µM | 64 µM | 13.4 | 13.4 | 128 µM | 32 µM | 64 µM | 128 µM | 128 µM |  |  |  | 
H-AARIILRWFRR-NH2 |  | 200 nm | 53.8 | 32 µM | 2 µM | 2 µM | 53.8 | 4 µM | 2 µM | 53.8 | 53.8 | 4 µM | 4 µM | 8 µM | 8 µM | 4 µM | 200 nm | 216 to 220 nm | 8 µM | 
H-AARIILRARFR-NH2 |  | 200 nm | 90.5 | 64 µM | 4 µM | 4 µM | 90.5 | 4 µM | 8 µM | 90.5 | 90.5 | 32 µM | 8 µM | 8 µM | 16 µM | 4 µM | 200 nm | 216 to 220 nm | 32 µM | 
H-AARIILRYRFR-NH2 |  | 200 nm | 64 | 128 µM | 4 µM | 8 µM | 64 | 8 µM | 32 µM | 64 | 64 | > 128 µM | 8 µM | 16 µM | 128 µM | 32 µM | 200 nm | 216 to 220 nm | 64 µM | 
H-AARIILRNRFR-NH2 | Unstable | 200 nm | 2 | > 128 µM | 16 µM | 32 µM | 2 | 32 µM | 64 µM | 2 | 2 | > 128 µM | > 128 µM |  |  |  |  |  |  | 
H-AARIILRGRFR-NH2 | Unstable | 200 nm | 26.9 | > 128 µM | 4 µM | 4 µM | 26.9 | 4 µM | 8 µM | 26.9 | 26.9 | 64 µM | 8 µM | 32 µM |  | 32 µM |  |  |  | 
H-AARIILRIRFR-NH2 |  | 200 nm | 64 | 64 µM | 2 µM | 4 µM | 64 | 2 µM | 2 µM | 64 | 64 | 32 µM | 2 µM | 4 µM | 8 µM | 4 µM | 200 nm | 216 to 220 nm | 8 µM | 
